Assay results as given in article PMC9942236 (Science translational medicine, 2023).

Key:
HA-Ras cells = assay: Cell viability of transformed astrocytes expressing HRAS G12V; assay type: cell-based, human; conditions: read-out: EC50 (cell viability), 1% serum, 96h
Summary of the method: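 Human astrocytes immortalized with E6/E7/hTERT and transformed by HRAS G12V expression were treated with test compound in 1% serum for 96 h, then viability was measured. At least three independent biological replicates; experiments repeated at least three times; mean ± SD.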

M120 = assay: Short-term cell viability of recurrent GSC line M120; assay type: cell-based, human; conditions: YTX-7739 at 10 μM, TMZ 50–100μM
[1] = tested on: 83 GSC orthotopic brain tumors; assay: Orthotopic 83 GSC mouse model: tumor growth and survival; assay type: in vivo; conditions: 83-bearing mice; YTX-7739 30mg/kg, TMZ 10mg/kg, IP
[2] = tested on: MGG8 orthotopic brain tumors; assay: Orthotopic MGG8 GSC mouse model: tumor growth and survival; assay type: in vivo; conditions: MGG8-bearing mice; YTX-7739 30 mg/kg, TMZ 5mg/kg, IP
Summary of the method: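 Fluc-expressing MGG8 GSCs (1–5 × 10⁴) implanted into left forebrain of male/female athymic nude mice; treatment began once tumors bioluminescence-detected (D-luciferin 150 mg/kg IP). Groups (n=8): vehicle (0.5% methylcellulose + 0.2% Tween80 in saline), test compound 30 mg/kg, TMZ 5 mg/kg (in 5% dextrose), or combination, IP. Tumor growth by bioluminescence; Kaplan-Meier survival, two-sided log-rank test; study ended at six months.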

SMILES | EC50 (HA-Ras cells) | short-term cell viability (M120) | median survival [1] | tumor growth [1] | survival [2] | survival percentage at six months after tumor implantation [2]
Cc1nnc(-c2ccc(N3CCC(Oc4cc(F)ccc4Cl)CC3)nn2)o1 [CAY10566] | 18.6 nM |  |  |  |  | 
Cn1nnc2c(C(N)=O)ncn2c1=O [TMZ, Temozolomide] |  | ineffective | 32 days | initially delayed tumor growth | 106.5 days | 25%
